What was measured:
Assay type in all cases: functional
Schaalia odontolytica = experiment: Antimicrobial activity against Actinomyces odontolyticus under anaerobic conditions after 44 hrs by CLSI-M11-47 protocol based agar dilution method
Outline: (§1)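 Reference agar dilution per CLSI M11-A7 with plates made on test day. Clinical isolates were stored at −70°C in 20% skim milk, subcultured twice, and 48-h cell paste was suspended in brucella broth to 0.5 McFarland. About 10^5 CFU/spot was applied with a Steers replicator. Plates were incubated 44 h at 37°C anaerobically. MIC was the lowest concentration giving complete inhibition or marked growth reduction versus the drug-free control.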

[1] = test system: Bacteroides thetaiotaomicron; experiment: Antimicrobial activity against Bacteroides thetaiotaomicron under anaerobic conditions after 44 hrs by CLSI-M11-47 protocol based agar dilution method; outline: as §1
Anaerococcus vaginalis = experiment: Antimicrobial activity against Anaerococcus vaginalis under anaerobic conditions after 44 hrs by CLSI-M11-47 protocol based agar dilution method; outline: as §1
Actinomyces israelii = experiment: Antimicrobial activity against Actinomyces israelii under anaerobic conditions after 44 hrs by CLSI-M11-47 protocol based agar dilution method; outline: as §1
Prevotella disiens = experiment: Antimicrobial activity against Prevotella disiens under anaerobic conditions after 44 hrs by CLSI-M11-47 protocol based agar dilution method
Outline: (§2)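 Clinical isolates were stored at −70°C in 20% skim milk and identified phenotypically or by partial 16S rRNA sequencing. Each strain was subcultured twice from frozen stock. Cell paste from 48-h cultures was suspended in brucella broth to a 0.5 McFarland standard. About 10^5 CFU per spot were applied by Steers replicator to agar dilution plates prepared on the day of testing. Plates were incubated 44 h at 37°C in an anaerobic chamber. MIC was taken as the lowest concentration giving complete inhibition or marked reduction of growth versus the drug-free control.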

Peptoniphilus harei = experiment: Antimicrobial activity against Peptoniphilus harei under anaerobic conditions after 44 hrs by CLSI-M11-47 protocol based agar dilution method; outline: as §2
Clostridium butyricum = experiment: Antimicrobial activity against Clostridium butyricum under anaerobic conditions after 44 hrs by CLSI-M11-47 protocol based agar dilution method
[2] = test system: Paraclostridium bifermentans; experiment: Antimicrobial activity against Clostridium bifermentans under anaerobic conditions after 44 hrs by CLSI-M11-47 protocol based agar dilution method; outline: as §1
Clostridium symbiosum = experiment: Antimicrobial activity against Clostridium symbiosum under anaerobic conditions after 44 hrs by CLSI-M11-47 protocol based agar dilution method; outline: as §1
Peptoniphilus lacrimalis = experiment: Antimicrobial activity against Peptoniphilus lacrimalis under anaerobic conditions after 44 hrs by CLSI-M11-47 protocol based agar dilution method; outline: as §2
Thomasclavelia ramosa = experiment: Antimicrobial activity against Clostridium ramosum under anaerobic conditions after 44 hrs by CLSI-M11-47 protocol based agar dilution method; outline: as §1
Eubacterium limosum = experiment: Antimicrobial activity against Eubacterium limosum under anaerobic conditions after 44 hrs by CLSI-M11-47 protocol based agar dilution method; outline: as §1
Anaerococcus = experiment: Antimicrobial activity against Anaerococcus sp. under anaerobic conditions after 44 hrs by CLSI-M11-47 protocol based agar dilution method; outline: as §1
Clostridium subterminale = experiment: Antimicrobial activity against Clostridium subterminale under anaerobic conditions after 44 hrs by CLSI-M11-47 protocol based agar dilution method; outline: as §1
Gemella sanguinis = experiment: Antimicrobial activity against Gemella sanguinis under anaerobic conditions after 44 hrs by CLSI-M11-47 protocol based agar dilution method; outline: as §2
Veillonella = experiment: Antimicrobial activity against Veillonella spp. under anaerobic conditions after 44 hrs by CLSI-M11-47 protocol based agar dilution method; outline: as §2
Bacteroides caccae = experiment: Antimicrobial activity against Bacteroides caccae under anaerobic conditions after 44 hrs by CLSI-M11-47 protocol based agar dilution method; outline: as §1
Clostridioides difficile = experiment: Antimicrobial activity against Clostridium difficile under anaerobic conditions after 44 hrs by CLSI-M11-47 protocol based agar dilution method; outline: as §1
[3] = test system: Prevotella melaninogenica; experiment: Antimicrobial activity against Prevotella melaninogenica under anaerobic conditions after 44 hrs by CLSI-M11-47 protocol based agar dilution method; outline: as §2
Bacteroides fragilis = experiment: Antimicrobial activity against Bacteroides fragilis under anaerobic conditions after 44 hrs by CLSI-M11-47 protocol based agar dilution method; outline: as §1
Schaalia meyeri = experiment: Antimicrobial activity against Actinomyces meyeri under anaerobic conditions after 44 hrs by CLSI-M11-47 protocol based agar dilution method; outline: as §1

CO/N=C(\C(=O)N[C@@H]1C(=O)N2C(C(=O)O)=C(CSc3nc(=O)c(O)nn3C)CS[C@H]12)c1csc(N)n1 [CEFTRIAXONE]
> 64 µg/mL: MIC50 [1] | MIC90 [1] | MIC50 (Bacteroides caccae) | MIC90 (Bacteroides caccae)
8 µg/mL: MIC90 (Prevotella disiens) | MIC90 (Veillonella)
4 µg/mL: MIC50 (Veillonella)
1 µg/mL: MIC50 (Prevotella disiens)
2 µg/mL: MIC50 (Clostridium butyricum) | MIC50 [2] | MIC50 (Clostridium symbiosum) | MIC90 (Eubacterium limosum) | MIC50 (Clostridium subterminale) | MIC50 (Clostridioides difficile) | MIC50 [3]
0.5 µg/mL: MIC90 (Schaalia odontolytica) | MIC90 (Actinomyces israelii) | MIC90 (Thomasclavelia ramosa) | MIC50 (Eubacterium limosum) | MIC90 (Schaalia meyeri)
16 µg/mL: MIC90 (Anaerococcus vaginalis) | MIC90 (Peptoniphilus harei) | MIC90 (Peptoniphilus lacrimalis) | MIC90 (Anaerococcus) | MIC90 (Gemella sanguinis)
32 µg/mL: MIC90 [3] | MIC50 (Bacteroides fragilis)
64 µg/mL: MIC90 (Clostridium butyricum) | MIC90 [2] | MIC90 (Clostridium symbiosum) | MIC90 (Clostridium subterminale) | MIC90 (Clostridioides difficile) | MIC90 (Bacteroides fragilis)
0.25 µg/mL: MIC50 (Anaerococcus vaginalis) | MIC50 (Peptoniphilus harei) | MIC50 (Peptoniphilus lacrimalis) | MIC50 (Thomasclavelia ramosa) | MIC50 (Anaerococcus) | MIC50 (Gemella sanguinis)
0.125 µg/mL: MIC50 (Schaalia odontolytica) | MIC50 (Actinomyces israelii) | MIC50 (Schaalia meyeri)

CCC[C@@H]1C[C@@H](C(=O)N[C@@H]([C@H]2O[C@H](SC)[C@H](O)[C@@H](O)[C@H]2O)[C@H](C)Cl)N(C)C1 [CLINDAMYCIN]
4 µg/mL: MIC50 [1] | MIC50 (Thomasclavelia ramosa) | MIC50 (Bacteroides caccae)
1 µg/mL: MIC50 (Bacteroides fragilis)
0.06 µg/mL: MIC50 (Schaalia odontolytica) | MIC50 (Actinomyces israelii) | MIC50 (Eubacterium limosum) | MIC50 (Schaalia meyeri)
2 µg/mL: MIC50 (Clostridium butyricum) | MIC50 [2] | MIC50 (Clostridium symbiosum) | MIC90 (Eubacterium limosum) | MIC50 (Clostridium subterminale) | MIC50 (Clostridioides difficile)
≤ 0.03 µg/mL: MIC50 (Prevotella disiens) | MIC50 [3]
> 128 µg/mL: MIC90 (Bacteroides caccae) | MIC90 [3]
64 µg/mL: MIC90 (Anaerococcus vaginalis) | MIC90 (Peptoniphilus harei) | MIC90 (Peptoniphilus lacrimalis) | MIC90 (Anaerococcus) | MIC90 (Gemella sanguinis)
8 µg/mL: MIC90 (Thomasclavelia ramosa)
0.125 µg/mL: MIC50 (Anaerococcus vaginalis) | MIC50 (Peptoniphilus harei) | MIC50 (Peptoniphilus lacrimalis) | MIC50 (Anaerococcus) | MIC50 (Gemella sanguinis) | MIC50 (Veillonella)
128 µg/mL: MIC90 (Schaalia odontolytica) | MIC90 [1] | MIC90 (Actinomyces israelii) | MIC90 (Prevotella disiens) | MIC90 (Clostridium butyricum) | MIC90 [2] | MIC90 (Clostridium symbiosum) | MIC90 (Clostridium subterminale) | MIC90 (Veillonella) | MIC90 (Clostridioides difficile) | MIC90 (Bacteroides fragilis) | MIC90 (Schaalia meyeri)

CCO/N=C(\C(=O)N[C@@H]1C(=O)N2C(C(=O)[O-])=C(Sc3nc(-c4cc[n+](C)cc4)cs3)CS[C@H]12)c1nsc(NP(=O)(O)O)n1 [CEFTAROLINE FOSAMIL]
0.06 µg/mL: MIC50 (Anaerococcus vaginalis) | MIC50 (Peptoniphilus harei) | MIC50 (Peptoniphilus lacrimalis) | MIC50 (Anaerococcus) | MIC50 (Gemella sanguinis)
0.125 µg/mL: MIC50 (Eubacterium limosum) | MIC50 (Veillonella)
2 µg/mL: MIC50 (Prevotella disiens) | MIC50 [3]
32 µg/mL: MIC90 (Prevotella disiens) | MIC90 [3]
16 µg/mL: MIC90 (Clostridium butyricum) | MIC90 [2] | MIC90 (Clostridium symbiosum) | MIC90 (Clostridium subterminale) | MIC90 (Clostridioides difficile) | MIC50 (Bacteroides fragilis)
0.5 µg/mL: MIC50 (Clostridium butyricum) | MIC50 [2] | MIC50 (Clostridium symbiosum) | MIC50 (Clostridium subterminale) | MIC90 (Veillonella) | MIC50 (Clostridioides difficile)
64 µg/mL: MIC50 [1] | MIC50 (Bacteroides caccae) | MIC90 (Bacteroides fragilis)
0.25 µg/mL: MIC90 (Schaalia odontolytica) | MIC90 (Actinomyces israelii) | MIC90 (Eubacterium limosum) | MIC90 (Schaalia meyeri)
0.015 µg/mL: MIC50 (Schaalia odontolytica) | MIC50 (Actinomyces israelii) | MIC50 (Schaalia meyeri)
> 64 µg/mL: MIC90 [1] | MIC90 (Bacteroides caccae)
1 µg/mL: MIC90 (Anaerococcus vaginalis) | MIC90 (Peptoniphilus harei) | MIC90 (Peptoniphilus lacrimalis) | MIC50 (Thomasclavelia ramosa) | MIC90 (Thomasclavelia ramosa) | MIC90 (Anaerococcus) | MIC90 (Gemella sanguinis)

Cc1ncc([N+](=O)[O-])n1CCO [METRONIDAZOLE]
4 µg/mL: MIC90 (Anaerococcus vaginalis) | MIC90 (Peptoniphilus harei) | MIC90 (Clostridium butyricum) | MIC90 [2] | MIC90 (Clostridium symbiosum) | MIC90 (Peptoniphilus lacrimalis) | MIC90 (Anaerococcus) | MIC90 (Clostridium subterminale) | MIC90 (Gemella sanguinis) | MIC90 (Clostridioides difficile)
> 32 µg/mL: MIC50 (Schaalia odontolytica) | MIC90 (Schaalia odontolytica) | MIC50 (Actinomyces israelii) | MIC90 (Actinomyces israelii) | MIC50 (Schaalia meyeri) | MIC90 (Schaalia meyeri)
8 µg/mL: MIC90 (Veillonella)
1 µg/mL: MIC50 [1] | MIC90 [1] | MIC50 (Anaerococcus vaginalis) | MIC50 (Peptoniphilus harei) | MIC50 (Peptoniphilus lacrimalis) | MIC50 (Thomasclavelia ramosa) | MIC90 (Thomasclavelia ramosa) | MIC90 (Eubacterium limosum) | MIC50 (Anaerococcus) | MIC50 (Gemella sanguinis) | MIC50 (Bacteroides caccae) | MIC90 [3] | MIC50 (Bacteroides fragilis)
2 µg/mL: MIC90 (Prevotella disiens) | MIC50 (Veillonella) | MIC90 (Bacteroides caccae) | MIC90 (Bacteroides fragilis)
0.5 µg/mL: MIC50 (Prevotella disiens) | MIC50 (Clostridium butyricum) | MIC50 [2] | MIC50 (Clostridium symbiosum) | MIC50 (Eubacterium limosum) | MIC50 (Clostridium subterminale) | MIC50 (Clostridioides difficile) | MIC50 [3]

— ChEMBL document CHEMBL1255409, “In vitro activity of ceftaroline against 623 diverse strains of anaerobic bacteria” (2010)
